Source: ChEMBL document CHEMBL1130082, “5,6-Cis-penems: broad-spectrum anti-methicillin-resistant Staphylococcus aureus beta-lactam antibiotics” (1997)
≈ marks a conversion by molar mass, not a printed value.

What was measured:
Assay type in all cases: functional
[1] = tested on: Bacillus subtilis; experiment: Minimum inhibitory concentration was determined in heart infusion agar medium against Bacillus subtilis ATCC 6633
Method in brief: (§1)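 Agar dilution on heart infusion agar, inoculum 10^6 cells/mL, incubated 24 h at 37 °C; the MIC is read as the lowest concentration that inhibits growth.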

[2] = tested on: Enterococcus faecalis; experiment: Minimum inhibitory concentration was determined in heart infusion agar medium against Enterococcus faecalis ATCC 19433; method in brief: as §1
[3] = tested on: Enterobacter cloacae; experiment: Minimum inhibitory concentration was determined in heart infusion agar medium against […] organism Enterobacter cloacae NTCC9394; method in brief: as §1
[4] = tested on: Serratia marcescens; experiment: Minimum inhibitory concentration was determined in heart infusion agar medium against Serratia marcescens IAM 1136; method in brief: as §1
[5] = tested on: Escherichia coli; experiment: Minimum inhibitory concentration was determined in heart infusion agar medium against […] organism Escherichia coli KC-14/RGN 823; method in brief: as §1
[6] = tested on: Proteus vulgaris; experiment: Minimum inhibitory concentration was determined in heart infusion agar medium against Proteus vulgaris GN 7919; method in brief: as §1
[7] = tested on: Klebsiella pneumoniae; experiment: Minimum inhibitory concentration was determined in heart infusion agar medium against Klebsiella pneumoniae PCI 602; method in brief: as §1
[8] = tested on: Staphylococcus aureus; experiment: Minimum inhibitory concentration was determined in heart infusion agar medium against Staphylococcus aureus 209P JC-1; method in brief: as §1
[9] = tested on: Staphylococcus aureus; experiment: Minimum inhibitory concentration was determined in heart infusion agar medium against Staphylococcus aureus(MRSA); method in brief: as §1
[10] = tested on: Escherichia coli; experiment: Minimum inhibitory concentration was determined in heart infusion agar medium against Escherichia coli NIHJ JC-2; method in brief: as §1
[11] = tested on: Pseudomonas aeruginosa; experiment: Minimum inhibitory concentration was determined in heart infusion agar medium against Pseudomonas aeruginosa PAO-1; method in brief: as §1
[12] = tested on: Citrobacter freundii; experiment: Minimum inhibitory concentration was determined in heart infusion agar medium against […] organism Citrobacter freundii GN7391; method in brief: as §1

CC[C@H](O)[C@@H]1C(=O)N2C(C(=O)[O-])=C(S[C@@H]3CCN(CC(=O)c4ccccc4)C3)S[C@H]12.[Na+]
MIC [1]: < 0.025 mg/L
MIC [2]: 0.78 mg/L
MIC [3]: 0.39 mg/L
MIC [4]: 1.56 mg/L
MIC [5]: 0.78 mg/L
MIC [6]: 0.78 mg/L
MIC [7]: 0.1 mg/L
MIC [8]: 0.1 mg/L
MIC [9]: 3.13 mg/L
MIC [10]: 0.2 mg/L
MIC [11]: 6.25 mg/L
MIC [12]: 6.25 mg/L

C[C@@H](O)[C@H]1C(=O)N2C(C(=O)[O-])=C([C@H]3CCCO3)S[C@H]12.[Na+] [FAROPENEM SODIUM]
MIC [1]: < 0.025 mg/L
MIC [2]: 0.78 mg/L
MIC [3]: 1.56 mg/L
MIC [4]: 6.25 mg/L
MIC [5]: 0.1 mg/L
MIC [6]: 3.13 mg/L
MIC [7]: 0.2 mg/L
MIC [8]: 0.05 mg/L
MIC [9]: > 100 mg/L
MIC [10]: 0.1 mg/L
MIC [11]: > 100 mg/L
MIC [12]: 25 mg/L

CC[C@H](O)[C@@H]1C(=O)N2C(C(=O)[O-])=C(c3ccccc3)S[C@H]12.[Na+]
MIC [1]: 0.2 mg/L
MIC [2]: 0.2 mg/L
MIC [3]: > 100 mg/L
MIC [4]: 50 mg/L
MIC [5]: 50 mg/L
MIC [6]: 1.56 mg/L
MIC [7]: 6.25 mg/L
MIC [8]: 0.78 mg/L
MIC [9]: 12.5 mg/L
MIC [10]: 25 mg/L
MIC [11]: 100 mg/L
MIC [12]: > 100 mg/L

C[C@@H](O)[C@H]1C(=O)N2C(C(=O)O)=C([C@H]3CCCO3)S[C@H]12 [FAROPENEM]
MIC [1]: 0.05 mg/L (≈ 0.175 µM)
MIC [2]: 0.39 mg/L (≈ 1.37 µM)
MIC [3]: 100 mg/L (≈ 350 µM)
MIC [4]: 25 mg/L (≈ 87.6 µM)
MIC [5]: 25 mg/L (≈ 87.6 µM)
MIC [6]: 1.56 mg/L (≈ 5.47 µM)
MIC [7]: 0.78 mg/L (≈ 2.73 µM)
MIC [8]: 0.78 mg/L (≈ 2.73 µM)
MIC [9]: 25 mg/L (≈ 87.6 µM)
MIC [10]: 0.78 mg/L (≈ 2.73 µM)
MIC [11]: > 100 mg/L
MIC [12]: > 100 mg/L

CC[C@H](O)[C@@H]1C(=O)N2C(C(=O)[O-])=C([C@H]3CCCO3)S[C@H]12.[Na+]
MIC [1]: 0.05 mg/L
MIC [2]: 0.39 mg/L
MIC [3]: > 100 mg/L
MIC [4]: 25 mg/L
MIC [5]: > 100 mg/L
MIC [6]: 1.56 mg/L
MIC [7]: 1.56 mg/L
MIC [8]: 0.39 mg/L
MIC [9]: 6.25 mg/L
MIC [10]: 3.13 mg/L
MIC [11]: > 100 mg/L
MIC [12]: > 100 mg/L

CC(O)[C@H]1C(=O)N2C(C(=O)O)=C(SCCNC=N)C[C@H]12 (single isomer, unassigned) [IMIPENEM ANHYDROUS]
MIC [1]: < 0.025 mg/L
MIC [2]: 0.78 mg/L (≈ 2.61 µM)
MIC [3]: 0.2 mg/L (≈ 0.668 µM)
MIC [4]: 0.78 mg/L (≈ 2.61 µM)
MIC [5]: 0.1 mg/L (≈ 0.334 µM)
MIC [6]: 3.13 mg/L (≈ 10.5 µM)
MIC [7]: 0.2 mg/L (≈ 0.668 µM)
MIC [8]: < 0.025 mg/L
MIC [9]: > 100 mg/L
MIC [10]: 0.2 mg/L (≈ 0.668 µM)
MIC [11]: 1.56 mg/L (≈ 5.21 µM)
MIC [12]: 0.39 mg/L (≈ 1.3 µM)

CC[C@@H](O)[C@H]1C(=O)N2C(C(=O)[O-])=C([C@H]3CCCO3)S[C@H]12.[Na+]
MIC [1]: 0.78 mg/L
MIC [2]: 25 mg/L
MIC [3]: > 100 mg/L
MIC [4]: > 100 mg/L
MIC [5]: 12.5 mg/L
MIC [6]: 25 mg/L
MIC [7]: 12.5 mg/L
MIC [8]: 0.78 mg/L
MIC [9]: > 100 mg/L
MIC [10]: 100 mg/L
MIC [11]: > 100 mg/L
MIC [12]: > 100 mg/L

CC[C@H](O)[C@@H]1C(=O)N2C(C(=O)[O-])=C(S[C@@H]3CCNC3)S[C@H]12.[Na+]
MIC [1]: 0.05 mg/L
MIC [2]: 1.56 mg/L
MIC [3]: 0.78 mg/L
MIC [4]: 3.13 mg/L
MIC [5]: 0.78 mg/L
MIC [6]: 0.78 mg/L
MIC [7]: 0.39 mg/L
MIC [8]: 0.1 mg/L
MIC [9]: 3.13 mg/L
MIC [10]: 0.2 mg/L
MIC [11]: 12.5 mg/L
MIC [12]: 6.25 mg/L
